Assay results from ChEMBL document CHEMBL3632581, “Dimers of Melampomagnolide B Exhibit Potent Anticancer Activity against Hematological and Solid Tumor Cells” (J Med Chem, 2015).
pEC50: −log10 of the molar value.

Assays:
DU-145 = assay: Cytotoxicity against human DU145 cells after 48 hrs by SRB assay; format: functional; details: DU-145, 48 h
Summary of the method: (§1)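 NCI-60 five-dose screen at 10−8 to 10−4 M. Cells were plated at 5,000–40,000/well in RPMI 1640 with 5% FBS and 2 mM L-glutamine, then preincubated 24 h, and time-zero plates were TCA-fixed. Compound was added from DMSO stocks and exposed 48 h at 37 °C. Cells were TCA-fixed, SRB-stained, and read at 515 nm. LC50 is the concentration halving the cell population through cell death.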

[1] = Antileukemic activity against human AML03 cells after 24 hrs by annexin V/7-AAD staining-based flow cytometric analysis; format: functional, cell-based
Summary of the method: (§2)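 Primary AML specimens from consenting donors, isolated by Ficoll-Paque gradient and sometimes cryopreserved. Cells were held 1 h in serum-free IMDM with 20% BIT 9500, LDL and β-mercaptoethanol before drug (DMSO stock diluted in PBS, ≤0.5% DMSO final). Exposure was 24 h over 0.5-10 μM. Annexin V/7-AAD double-negative cells, normalized to vehicle, gave the EC50. Run in triplicate.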

UO-31 = assay: Cytotoxicity against human UO31 cells after 48 hrs by SRB assay; format: functional; details: UO-31, 48 h
Summary of the method: (§3)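 NCI-60 screen: cells grown in RPMI 1640 with 5% FBS and 2 mM L-glutamine, plated at 5,000–40,000 cells/well by doubling time, and preincubated 24 h at 37 °C before drug. Drug was diluted from DMSO stock and given at five concentrations, 10−4 to 10−8 M, for 48 h. Cells fixed with cold TCA, SRB stained, OD read at 515 nm against time-zero and vehicle plates. LC50 taken as the concentration that halves cell population through cell death.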

LOX IMVI = assay: Cytotoxicity against human LOXIMVI cells after 48 hrs by SRB assay; format: functional; summary of the method: as §1
786-0 = assay: Cytotoxicity against human 786-0 cells after 48 hrs by SRB assay; format: functional; details: 786-0, 48 h; summary of the method: as §1
OVCAR-4 = assay: Cytotoxicity against human OVCAR4 cells after 48 hrs by SRB assay; format: functional; details: OVCAR-4, 48 h; summary of the method: as §1
NCI-H522 = assay: Cytotoxicity against human NCI-H522 cells after 48 hrs by SRB assay; format: functional; details: NCI-H522, 48 h; summary of the method: as §1
SNB-75 = assay: Cytotoxicity against human SNB75 cells after 48 hrs by SRB assay; format: functional; details: SNB-75, 48 h; summary of the method: as §1
U-251 = assay: Cytotoxicity against human U251 cells after 48 hrs by SRB assay; format: functional; details: U-251, 48 h; summary of the method: as §3
SK-MEL-5 = assay: Cytotoxicity against human SK-MEL-5 cells after 48 hrs by SRB assay; format: functional; details: SK-MEL-5, 48 h; summary of the method: as §1
M14 = assay: Cytotoxicity against human M14 cells after 48 hrs by SRB assay; format: functional; details: M14, 48 h; summary of the method: as §1
SK-MEL-2 = assay: Cytotoxicity against human SK-MEL-2 cells after 48 hrs by SRB assay; format: functional; details: SK-MEL-2, 48 h; summary of the method: as §1
HOP-62 = assay: Cytotoxicity against human HOP62 cells after 48 hrs by SRB assay; format: functional; details: HOP-62, 48 h; summary of the method: as §1
[2] = Antileukemic activity against human AML04 cells after 24 hrs by annexin V/7-AAD staining-based flow cytometric analysis; format: functional, cell-based; summary of the method: as §2
K562 = assay: Cytotoxicity against human K562 cells after 48 hrs by SRB assay; format: functional; details: K562, 48 h; summary of the method: as §1
SK-OV-3 = assay: Cytotoxicity against human SKOV3 cells after 48 hrs by SRB assay; format: functional; details: SK-OV-3, 48 h; summary of the method: as §1
UACC-62 = assay: Cytotoxicity against human UACC62 cells after 48 hrs by SRB assay; format: functional; details: UACC-62, 48 h; summary of the method: as §3
HCC 2998 = assay: Cytotoxicity against human HCC2998 cells after 48 hrs by SRB assay; format: functional; details: HCC 2998, 48 h; summary of the method: as §1
SW-620 = assay: Cytotoxicity against human SW620 cells after 48 hrs by SRB assay; format: functional; details: SW-620, 48 h; summary of the method: as §3
BT-549 = assay: Cytotoxicity against human BT549 cells after 48 hrs by SRB assay; format: functional; details: BT-549, 48 h; summary of the method: as §1
T47D = assay: Cytotoxicity against human T47D cells after 48 hrs by SRB assay; format: functional; summary of the method: as §3
[3] = Cytotoxicity against human Hs 578T cells after 48 hrs by SRB assay; format: functional; summary of the method: as §1
[4] = Antileukemic activity against human AML02 cells after 24 hrs by annexin V/7-AAD staining-based flow cytometric analysis; format: functional, cell-based; summary of the method: as §2
[5] = Antileukemic activity against human AML05 cells after 24 hrs by annexin V/7-AAD staining-based flow cytometric analysis; format: functional, cell-based; summary of the method: as §2
PC-3 = assay: Cytotoxicity against human PC3 cells after 48 hrs by SRB assay; format: functional; details: PC-3, 48 h; summary of the method: as §1
HCT-15 = assay: Cytotoxicity against human HCT15 cells after 48 hrs by SRB assay; format: functional; details: HCT-15, 48 h; summary of the method: as §1
RXF 393 = assay: Cytotoxicity against human RXF393 cells after 48 hrs by SRB assay; format: functional; details: RXF 393, 48 h; summary of the method: as §1
OVCAR-8 = assay: Cytotoxicity against human OVCAR8 cells after 48 hrs by SRB assay; format: functional; details: OVCAR-8, 48 h; summary of the method: as §1
OVCAR-3 = assay: Cytotoxicity against human OVCAR3 cells after 48 hrs by SRB assay; format: functional; details: OVCAR-3, 48 h; summary of the method: as §1
[6] = Cytotoxicity against hematopoietic progenitor cells isolated from human umbilical cord blood by annexin V staining-based flow cytometric analysis; format: cell-based
Summary of the method: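 Cord-blood mononuclear cells from Ficoll-Paque were plated in serum-free medium, with drug from a DMSO stock (≤0.5% DMSO final). Cells were stained for CD34, CD45 and annexin V. The non-apoptotic fraction (annexin V-negative within the CD34+CD45dim compartment) was normalized to vehicle, and EC50 was fitted where possible. Triplicate.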

MDA-MB-468 = assay: Cytotoxicity against human MDA-MB-468 cells after 48 hrs by SRB assay; format: functional; details: MDA-MB-468, 48 h; summary of the method: as §1
NCI-H23 = assay: Cytotoxicity against human NCI-H23 cells after 48 hrs by SRB assay; format: functional; details: NCI-H23, 48 h; summary of the method: as §1
RPMI-8226 = assay: Cytotoxicity against human RPMI8226 cells after 48 hrs by SRB assay; format: functional; details: RPMI-8226, 48 h; summary of the method: as §1
[7] = read-out: LC50 (the source's name)

## C=C1C(=O)O[C@H]2[C@H]1CC/C(COC(=O)NCCCCCCCCNC(=O)OC/C1=C/CC[C@@]3(C)O[C@H]3[C@H]3OC(=O)C(=C)[C@@H]3CC1)=C\CC[C@@]1(C)O[C@@H]21
DU-145
  GI50: 1100 nM
  LC50 (concentration killing half the cells): 4810 nM
[1]
  pEC50: 5.54
UO-31
  GI50: 880 nM
UO-31; [7]
  CC50: 4900 nM
LOX IMVI
  GI50: 170 nM
LOX IMVI; [7]
  CC50: 760 nM
786-0
  GI50: 240 nM
786-0; [7]
  CC50: 2930 nM
OVCAR-4
  GI50: 520 nM
OVCAR-4; [7]
  CC50: 4630 nM
NCI-H522
  GI50: 180 nM
NCI-H522; [7]
  CC50: 890 nM
SNB-75
  GI50: 1250 nM
SNB-75; [7]
  CC50: 9840 nM
U-251
  GI50: 570 nM
U-251; [7]
  CC50: 5130 nM
SK-MEL-5
  GI50: 1210 nM
SK-MEL-5; [7]
  CC50: 5530 nM
M14
  GI50: 270 nM
M14; [7]
  CC50: 4530 nM
SK-MEL-2
  GI50: 600 nM
SK-MEL-2; [7]
  CC50: 17000 nM
HOP-62
  GI50: 1530 nM
HOP-62; [7]
  CC50: 7950 nM
[2]
  pEC50: 5.43
K562
  GI50: 340 nM
K562; [7]
  CC50: > 100000 nM
SK-OV-3
  GI50: 3640 nM
SK-OV-3; [7]
  CC50: 35100 nM
UACC-62
  GI50: 190 nM
UACC-62; [7]
  CC50: 1720 nM
HCC 2998
  GI50: 1200 nM
HCC 2998; [7]
  CC50: 5280 nM
SW-620
  GI50: 230 nM
SW-620; [7]
  CC50: 3370 nM
BT-549
  GI50: 250 nM
  LC50: 3570 nM
T47D
  GI50: 320 nM
T47D; [7]
  CC50: > 100000 nM
[3]
  GI50: 1170 nM
[3]; [7]
  CC50: > 100000 nM
[4]
  pEC50: 5.92
[5]
  pEC50: 5.64
PC-3
  GI50: 380 nM
  LC50 (concentration killing half the cell population): 5200 nM
HCT-15
  GI50: 340 nM
HCT-15; [7]
  CC50: 4180 nM
RXF 393
  GI50: 160 nM
RXF 393; [7]
  CC50: 640 nM
OVCAR-8
  GI50: 320 nM
OVCAR-8; [7]
  CC50: 6770 nM
OVCAR-3
  GI50: 330 nM
OVCAR-3; [7]
  CC50: 3320 nM
[6]
  pEC50: < 5.00
MDA-MB-468
  GI50: 190 nM
  LC50: 1500 nM
NCI-H23
  GI50: 480 nM
NCI-H23; [7]
  CC50: 4860 nM
RPMI-8226
  GI50: 250 nM
RPMI-8226; [7]
  CC50: > 100000 nM
